Screens (PubChem BioAssay)
ABHD4 inh: inhibitors of mouse ABHD4; Q8VD66; purified mABHD4, FP-Rh probe fluorescence polarization; 370,000 compounds, 0.54% hits; inhibition, % at 8.92 µM;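 active = inhibition exceeding the mean over every tested compound plus 3 SD, cut at about 30% in these data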;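 note: 0% = plate median of compound wells and 100% = S159A mutant with DMSO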
Target sequence (Q8VD66 whole entry, looked up): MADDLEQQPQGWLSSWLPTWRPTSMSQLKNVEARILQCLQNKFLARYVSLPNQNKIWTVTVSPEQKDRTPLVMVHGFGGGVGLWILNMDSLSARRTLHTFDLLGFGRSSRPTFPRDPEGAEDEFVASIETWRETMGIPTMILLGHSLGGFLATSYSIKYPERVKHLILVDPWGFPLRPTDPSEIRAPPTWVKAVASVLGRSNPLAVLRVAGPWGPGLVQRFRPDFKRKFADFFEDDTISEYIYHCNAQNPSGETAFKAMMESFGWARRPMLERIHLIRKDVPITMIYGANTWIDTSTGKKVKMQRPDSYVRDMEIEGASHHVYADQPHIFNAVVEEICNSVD
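Material: mouse ABHD4 enzyme, wild type; Benchmarks: S159A mutant high control, sample median low control; Buffer or medium: HEPES pH 7.0, NaCl, Pluronic buffer; Signal: fluorescence polarization; Read-out: percent inhibition of probe binding, normalized to plate controls; Timing: pre-incubation 45 min, probe exposure 60 min, at 25 °C; Dosing: 8.92 µM, single dose.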
ATG4B inh: blocks human ATG4B protease cleavage of LC3 substrate; 340,000 compounds, 0.51% hits; Q9Y4P1; ATG4B cleavage of LC3-PLA2, NBD-HPC fluorescence, 1 h; inhibition, % at 8.33 µM; in the data active = inhibition above about 40%
SIAE inh: inhibitors of human sialic acid acetylesterase SIAE | SIAE FP-Rh probe binding, fluorescence polarization | 370,000 compounds, 0.69% hits | inhibition, % at 9.66 µM;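 active = inhibition above a cutoff: mean of compounds within the control limits plus 3 SD of those, cut at about 17% in these data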;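 note: 0% = plate median of compound wells and 100% = probe without SIAE protein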
TCR-CD3 inh: blocks the human TCR-CD3 interaction. TAMRA-labeled TCR probe fluorescence, biochemical. inhibition, % at 9.4 µM. 360,000 compounds, 0.37% hits; in the data active = inhibition above about 19%;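 note: recombinant mutant TCR 2C K166C tagged with TAMRA read by polarization; 0% = receptor in buffer alone and 100% = receptor with positive control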
PRMT1 FP inh: PRMT1 (human) inhibition, primary screen; Q99873; recombinant PRMT1, activity-based probe fluorescence polarization; inhibition, % at 2.79 µM; 370,000 compounds, 1.3% hits;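 active = inhibition above about 21% made by adding two undisclosed values, limit read from the data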
HTRA1 inhibitor: HTRA1 (human) protease inhibition; Q92743; inhibition, % at 5.96 µM; recombinant HTRA1, FP-rhodamine activity-based probe, fluorescence polarization; 340,000 compounds, 0.5% hits; in the data active = inhibition above about 36%;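 note: 0% = enzyme with DMSO and 100% = wells lacking enzyme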
PRMT1 confirm: PRMT1 (human) inhibition, FP confirmation; shares compounds with PRMT1 FP inh; recombinant His-PRMT1, activity-based probe fluorescence polarization; inhibition, % at 2.79 µM; 3,300 compounds, 42% hits; AID 687036;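 active = mean inhibition across replicates above the hit cutoff derived for the earlier primary screen, cut at about 22% in these data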
The depositor's hits bear a star; · = no result shown. This is a sample that favours compounds with a hit; in the whole collection about 2.9% have one here.

SMILES	ABHD4 inh	ATG4B inh	SIAE inh	TCR-CD3 inh	PRMT1 FP inh	HTRA1 inhibitor	PRMT1 confirm
Cc1cccc2sc(NC(=O)Cn3cccc3)nc12	-11	-2	-1	-5	33*	-8	19
CC(C)CN(C(=O)CSc1nc(-c2ccccc2)cn1N)c1c(N)n(Cc2ccccc2)c(=O)[nH]c1=O	2	-22	10	2	26*	-8	10
CC(=O)NC1=NC(=O)/C(=C/c2cc(C)n(-c3cccc(C(=O)O)c3)c2C)S1	9	10	-4	7	57*	·	9
Nc1nc(N)c2[nH]c(=S)[nH]c2n1	1	3	9	4	54*	-1	9
Cn1cccc1[C@]1(O)C(=O)Nc2ccc(F)cc21	8	·	0	·	7	·	·
COc1ccc2ccccc2c1C(=O)/C=C\c1ccoc1	24	5	2	-2	33*	-9	7
COc1c(O)cccc1[C@@H](O)C1CCN(CCc2ccc(F)cc2)CC1	8	-10	-4	-13	36*	3	-2
C/C(=N\NC(=O)c1cc(C2CC2)nc2ccccc12)c1ccc(C)s1	3	-5	-1	6	0	-13	·
COc1ccccc1NC(=S)N/N=C/c1cccc(C)c1	-9	-9	4	5	2	-12	·
COc1ccc(CCNC2CC(=O)N(CCc3ccccc3)C2=O)cc1OC (configuration not stated)	8	-5	0	3	42*	3	-2
COc1cc(N=c2ssnc2Cl)cc(OC)c1	16	-11	4	-2	63*	22	92*
C=CCN1C(=O)N/C(=C/c2ccc(C)o2)C1=O	3	-7	-3	-3	63*	6	29*
Cc1c(C#N)c(N)nc2c3c(sc12)NC(=O)CC3c1ccc(Cl)cc1 (configuration not stated)	8	4	13	2	0	-16	·
CCCCC(=O)Nc1ccc(C(=O)NCC2COc3ccccc3O2)cc1 (configuration not stated)	-5	·	-3	·	0	·	·
C#CCCN([C@@H](CC(C)C)C(=O)OC)S(=O)(=O)c1ccccc1Br	-6	·	3	·	-2	·	·
COC(=O)[C@]12C[C@H](CC(=O)NCC34CC5CC(CC(C5)C3)C4)C(=O)N(CCc3ccc(OC)c(OC)c3)C1=C[C@H](C(C)(C)C)O[C@@H]2C	2	·	3	·	3	·	·
CC1(C)Cc2c(c(N3CCOCC3)nc3sc(C(N)=O)c(N)c23)CO1	0	-8	4	-11	37*	0	7
CC1CC(C)CN(C(=O)COC(=O)CN2C(=O)c3ccccc3C2=O)C1 (configuration not stated)	-1	-5	1	4	-3	24	·
Cc1nc2ccc(S(=O)(=O)N3CCCCC3)cc2s1	3	-2	-3	1	0	1	·
C=CCn1c(SCC(=O)OC(C)C)nnc1-c1ccc(C)cc1	2	·	3	·	40*	·	-3
Cc1sc2nc(CN3CCOCC3)nc(N3CCC(C(N)=O)CC3)c2c1C	0	2	0	-2	3	3	·
O=C(CC(c1ccco1)S(=O)(=O)c1ccccc1)c1ccc(F)cc1 (configuration not stated)	12	-3	12	0	28*	-1	22*
COc1ccc(CCNC2CC(=O)N(CCc3ccc(OC)c(OC)c3)C2=O)cc1 (configuration not stated)	-4	11	3	2	78*	3	2
Cc1ccc(N2C(=O)c3cccc4c(N)ccc(c34)C2=O)c2cccnc12	4	-6	-38	13	94*	11	119*
CCN1CCN(C(=S)c2ccc(OCC(=O)NCc3ccccc3)cc2)CC1	1	-7	4	7	27*	3	38*
SMILES	ABHD4 inh	ATG4B inh	SIAE inh	TCR-CD3 inh	PRMT1 FP inh	HTRA1 inhibitor	PRMT1 confirm
CC(=O)Nc1ccc(NCc2cccs2)cc1	5	5	6	-6	3	14	·
COc1ccc(C2C(C(=O)c3ccco3)=C(O)C(=O)N2c2nnc(C)s2)cc1 (configuration not stated)	8	-5	1	-8	13	4	·
CCOC(=O)[C@@]12CCCC3=C1N(CCC3)C(=O)[C@H]2CC(=O)N1CCOCC1	0	·	0	·	2	·	·
O=C(O)c1cccc(-n2cccc2/C=C\[N+](=O)[O-])c1	15	8	-1	-3	36*	2	5
S=c1[nH]c2cnc(Cl)nc2[nH]1	1	2	11	-1	43*	4	34*
N/C(=N\OC(=O)c1ccc2c(c1)OCO2)c1cccc(Br)c1	4	-5	-4	3	0	-13	·
CN[C@H]1C[C@H]2c3[nH]c4cccc(-c5ccccc5)c4c3CCN2C[C@H]1[C@H](C)O	6	·	-3	·	3	·	·
CSc1nc2ccc(Cl)cc2[nH]1	5	-3	1	-3	-1	-3	·
C=CC[C@@H]1NN2C(=O)[C@@H](CCc3ccccc3)[C@@H]3c4ccccc4C=NN3[C@@H]2c2ccccc21	3	·	-6	·	-1	·	·
CCc1nc(N2CCCCC2C(=O)O)c2oc3ccccc3c2n1 (configuration not stated)	4	-9	-7	-2	-5	-2	·
COc1ccccc1CN(C)C(=O)C1CCCN(c2nc3ccccc3o2)C1 (configuration not stated)	-2	·	-2	·	0	·	·
Nc1ccccc1N1C(=O)c2cccc3cccc(c23)C1=O	1	-7	1	-1	-4	·	·
CN(c1ncc(C(F)(F)F)cc1Cl)N1C(=O)C2ONC3(C(=O)CC(C)(C)CC3=O)C2C1=O (configuration not stated)	-12	-5	7	0	72*	-2	-7
CC1CCCN(C(=O)c2nn(C)c3c2CSc2ccccc2-3)C1 (configuration not stated)	3	-6	4	-13	31*	-5	37*
COc1ccc(C#CCN(C)/C(N)=N/C(=O)OCc2ccccc2)cc1	-7	·	3	·	-2	·	·
COC(=O)[C@@]12CCCCC3=C1N(CCC3)C(=O)[C@H]2CC(=O)NCCCCc1ccccc1	2	·	7	·	0	·	·
CCOC(=O)c1c(-c2ccccc2)oc2ccc(O)cc12	-7	-9	-10	-5	5	-28	·
c1ccc2c(c1)Nc1nccnc1S2	7	8	6	6	49*	8	47*
CNc1nnc(CSc2nc3ccccc3s2)s1	-1	-10	-4	7	1	1	·
Cn1c(COc2ccccc2)nnc1SCC(=O)Nc1ccc(OCc2ccccc2)cc1	3	·	7	·	-2	·	·
